{
  "source": "ChEMBL document CHEMBL4024768",
  "about": "“Discovery and Optimization of Thiazolidinyl and Pyrrolidinyl Derivatives as Inhaled PDE4 Inhibitors for Respiratory Diseases” (J Med Chem, 2017)",
  "key": {"[1]": {"assay": "Inhibition of PDE4 in human PBMC assessed as reduction in LPS-induced TNFalpha release after 18 hrs by quantitative ELISA"}, "[2]": {"assay": "Drug level in human hepatocytes treated with 3, 5 -Dichloro-4-( (S)-2-(3 -(cyclopropylmethoxy)-4-(difluoromethoxy)phenyl)-2-(((S)-1-((3- (dimethylcarbamoyl)-phenyl)sulfonyl)pyrrolidine-2-carbonyl)oxy)ethyl)pyridine 1-Oxide at 10 uM after 60 mins by LC-MS/MS analysis", "assay_type": "ADME, cell-based, Hepatocyte", "details": "1 h", "outline": "(§1)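 Pooled mixed-sex cryopreserved human hepatocytes (1 million cells/mL) in Leibovitz L-15 at 37 °C, compound at 10 μM in duplicate. Sampled at 0 and 60 min. Protein-free supernatant evaporated under nitrogen, reconstituted in mobile phase and analysed by LC−MS/MS. Cell-free medium incubation for 60 min as control.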"}, "[3]": {"assay": "Drug level in human hepatocytes treated with 3, 5-Dichloro-4-((S)-2-(3-(cyclopropylmethoxy)-4-(difluoromethoxy)phenyl)-2-((S)-3-(3-(dimethylcarbamoyl)-phenylsulfonyl)thiazolidine-2-carbonyloxy)ethyl)pyridine 1-Oxide at 10 uM after 60 mins by LC-MS/MS analysis", "assay_type": "ADME, cell-based, Hepatocyte", "details": "1 h", "outline": "as §1"}, "[4]": {"assay": "Inhibition of PDE4 in human U937 cell lysates assessed as residual cAMP after 2.5 mins by LANCE assay"}},
  "data": [
    {"compound": "[O-][n+]1cc(Cl)c(C[C@H](O)c2ccc(OC(F)F)c(OCC3CC3)c2)c(Cl)c1", "values": [
      {"measurement": "IC50", "setting": "[1]", "result": 480, "unit": "nM"},
      {"measurement": "Drug metabolism", "setting": "[2]", "result": "Metabolite_Detected"},
      {"measurement": "Drug metabolism", "setting": "[3]", "result": "Metabolite_Detected"}
    ]},
    {"compound": "CN(C)C(=O)c1cccc(S(=O)(=O)N2CCS[C@H]2C(=O)O[C@@H](Cc2c(Cl)c[n+]([O-])cc2Cl)c2ccc(OC(F)F)c(O)c2)c1", "note": "(relative stereo)", "values": [
      {"measurement": "IC50", "setting": "[4]", "result": "0.183 to 1.95", "unit": "nM"},
      {"measurement": "IC50", "setting": "[1]", "result": 1.95, "unit": "nM"},
      {"measurement": "Drug metabolism", "setting": "[3]", "result": "Metabolite_Detected"}
    ]},
    {"compound": "CN(C)C(=O)c1cccc(S(=O)(=O)N2CCC[C@H]2C(=O)O)c1", "values": [
      {"measurement": "IC50", "setting": "[1]", "result": "> 1000", "unit": "nM"},
      {"measurement": "Drug metabolism", "setting": "[2]", "result": "Metabolite_Detected"}
    ]}
  ]
}
